High-throughput results from PubChem BioAssay.
In the library only some 3.5% were active in any assay of this set; here they are far more common.
MrgX1 antagonist = antagonists of human MrgX1 receptor. Q96LB2. MRGX1-HEK293 calcium flux, Fluo-4, BAM8-22 antagonism; stronger effect = lower value. B-score at 10 µM. actives 1.3% (n = 310,000). AID 588676;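 active = calcium-response B-score plate-corrected more than 3 library SD below zero, starting fluorescence within 5 deviations, no agonist response on first addition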;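 also: peak minus trough fluorescence over baseline after final BAM8-22 challenge near maximal dose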
Target sequence (Q96LB2 whole entry, looked up): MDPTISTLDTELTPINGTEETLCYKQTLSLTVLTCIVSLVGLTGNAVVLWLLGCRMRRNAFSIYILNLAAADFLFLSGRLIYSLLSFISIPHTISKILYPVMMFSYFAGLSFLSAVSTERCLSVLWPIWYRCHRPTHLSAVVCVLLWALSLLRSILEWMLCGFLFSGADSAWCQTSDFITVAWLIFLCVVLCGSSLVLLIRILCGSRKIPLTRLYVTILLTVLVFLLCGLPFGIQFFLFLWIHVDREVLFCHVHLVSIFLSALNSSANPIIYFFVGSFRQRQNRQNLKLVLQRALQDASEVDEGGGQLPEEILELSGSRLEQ
RGS4 inh = inhibitors of human RGS4; P49798; HEK293 M3R/RGS4 inducible, Fluo-4 calcium flux; stronger effect = higher value; triggered by carbachol at its EC20; B-score at 10 µM; actives 0.45% (n = 310,000);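 active = B-score, a plate-corrected calcium signal, over three deviations above library mean, with baseline fluorescence within five deviations of library mean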;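 also: RGS4 expression induced by doxycycline in cells with stable M3 receptor; B-score is computed from the integrated fluorescence ratio over baseline after carbachol; higher B-score means a larger calcium signal and so more RGS4 inhibition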
Target sequence (P49798 whole entry, looked up): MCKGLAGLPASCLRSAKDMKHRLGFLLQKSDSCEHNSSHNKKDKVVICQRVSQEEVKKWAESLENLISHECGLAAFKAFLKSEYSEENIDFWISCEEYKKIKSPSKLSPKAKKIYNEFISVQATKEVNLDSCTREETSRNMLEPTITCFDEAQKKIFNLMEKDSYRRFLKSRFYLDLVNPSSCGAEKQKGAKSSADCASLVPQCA
RGS4 act = RGS4 potentiation or activation; AID 463111; actives 0.92% (n = 310,000); HEK293 M3R/inducible RGS4, carbachol calcium flux Fluo4; stronger effect = lower value; B-score at 10 µM;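 active = B-score of the integrated calcium signal more than 4 SD below the library mean, with starting fluorescence not abnormally high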;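 also: negative B-score means reduced calcium response which marks RGS4 activation or potentiation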
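System: HEK293 FlpIn-TREx cells, stable M3R, doxycycline-inducible RGS4. Timing: overnight RGS4 induction, 30 min dye load 37 °C, 20 min compound RT. Also added: carbachol, ECmax concentration. Measured by: Fluo4 fluorescence kinetic imaging of calcium. Evaluation: integrated calcium ratio converted to B score.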
MrgX1 PAM = human MrgX1 positive allosteric modulation, primary screen | Q96LB2 | MrgX1-HEK293, Fluo-4 calcium flux, FDSS; stronger effect = higher value | AID 588675 | B-score at 10 µM | actives 0.63% (n = 310,000);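 active = plate-corrected calcium response at least 3 library SD above typical, normal starting fluorescence, not activating the receptor alone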;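 also: compound read alongside a low EC10 to EC30 dose of BAM8-22 agonist; peak minus trough fluorescence over baseline measured at the second addition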
MrgX1 agonist = activates human MrgX1 receptor signaling; Q96LB2; MrgX1-HEK293 cells, Fluo-4 calcium fluorescence, agonist mode; stronger effect = higher value; B-score at 10 µM; actives 0.44% (n = 310,000);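 active = calcium response B-score plate-corrected fluorescence ratio at least 3 library SD, with starting fluorescence B-score inside 5 SD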
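Test system: HEK293 cells stably expressing human MrgX1 receptor; amount: 15,000 cells per well; doses: compound delivered in addition one of three; times: overnight plating before 1 h dye loading; detection: Fluo-4 NW calcium-flux fluorescence, kinetic read; read-out basis: B-scored fluorescence response ratio; controls: positive and negative controls per plate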
MrgX1 ant reconf = human MrgX1 receptor antagonism, re-confirmation screen. shares compounds with MrgX1 antagonist. MrgX1-HEK293, BAM8-22 calcium flux, Fluo-4; stronger effect = lower value. remaining BAM8-22 calcium response % of control (stronger effect = lower value), % at 10 µM. actives 19% (n = 2,300). AID 602420;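 active = remaining agonist calcium response no higher than 100% minus 3 SD of agonist-only control wells, with starting fluorescence near control levels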;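 also: agonist BAM8-22 given at a near maximal EC90 to ECmax level; peak minus minimum fluorescence divided by baseline after agonist addition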
HEK293 Ca flux = counter-screen for MrgX1 antagonists: effect in parental HEK293 cells; shares compounds with MrgX1 antagonist; AID 624111; Fluo-4 calcium fluorescence, FDSS; actives 2% (n = 4,000); fluorescence ratio F(max-min)/F0 at 10 µM;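 active = duplicate-averaged calcium fluorescence ratio at least three times the standard deviation of buffer wells, a nonspecific response in parental cells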
HEK293 Ca counter = MrgX1 allosteric activator counter-screen hit in parental HEK293 cells; parental HEK293 calcium flux, Fluo-4 fluorescence ratio; stronger effect = higher value; fluorescence ratio F(max-min)/F0 at 10 µM; actives 0.4% (n = 4,000); shares compounds with MrgX1 antagonist;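 active = calcium fluorescence ratio, averaged over duplicates, at least 3 SD of the buffer-well ratio, meaning a nonspecific response in receptor-free cells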;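 also: untransfected parental HEK293 lacking MrgX1 used as counterscreen for MrgX1 allosteric activators; fluorescence change taken during the second addition on a kinetic imager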
HEK293 Ca cntr2 = activity in parental HEK293 cells lacking MrgX1 receptor; Fluo-4 calcium fluorescence (FDSS); stronger effect = higher value; AID 624115; fluorescence ratio F(max-min)/F0 at 10 µM; shares compounds with MrgX1 antagonist; actives 8.7% (n = 4,000);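 active = calcium fluorescence ratio at least three times the spread of buffer wells, meaning a non-specific response in parental cells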
Hits are given with their value; - = inactive; . = no result given.

SMILES | MrgX1 antagonist | RGS4 inh | RGS4 act | MrgX1 PAM | MrgX1 agonist | MrgX1 ant reconf | HEK293 Ca flux | HEK293 Ca counter | HEK293 Ca cntr2
CN1CCc2c(sc3c2C(=O)NC(c2ccccc2)N3)C1 (stereo unspecified) | -9.5 | - | - | - | - | - | - | - | -
CCC[C@H](CN[C@@H](CNC)[C@H](C)CC)NCCc1cc(C(F)(F)F)cc(C(F)(F)F)c1 | - | - | - | - | - | . | . | . | .
CN(C)S(=O)(=O)N(CC(=O)Nc1ccc(F)c(F)c1)c1ccccc1 | -6.1 | - | - | - | - | - | - | - | -
CN(CCCNC(=O)c1cc2c(=O)[nH]c3ccccc3c2n1C)Cc1ccccc1 | -5.7 | - | - | - | - | - | - | - | -
Cc1ccc(NC(=O)COC(=O)C2CCC2)cc1S(=O)(=O)N1CCCCC1 | -5.4 | - | - | - | - | 84% | - | - | -
O=S(=O)(Nc1cccc2ccccc12)c1cccs1 | - | - | - | - | - | . | . | . | .
O=S(=O)(Cc1cc(NCc2ccccc2)nc(-c2ccccn2)n1)c1ccccc1 | -5.7 | - | - | - | - | 86% | - | - | -
Cc1cc(-n2c(C)c3c(C)nnc(C)c3c2C)ccc1N | - | - | - | - | - | . | . | . | .
COc1cc2c(cc1OC)C(C)N(C(=O)c1cc(C)on1)CC2 (stereo unspecified) | -6.3 | - | - | - | - | 85% | - | - | -
CC(C)NC(=O)NC(=O)COC(=O)c1cccc(OC(F)F)c1 | - | - | - | - | - | . | . | . | .
O=C(c1nc2ccccc2s1)N1CCSCC1 | -10 | - | - | - | - | - | - | - | -
COc1ccc2c(c1)CC/C2=N\NC(=O)c1ccccc1 | -18 | - | - | - | - | - | - | - | -
CCCC(=O)N1CCN(c2ccc(NC(=O)c3cccs3)cc2Cl)CC1 | - | - | - | - | - | . | . | . | .
C=CCSc1nc(Oc2ccccc2)c2sccc2n1 | - | - | - | - | - | . | . | . | .
CN(c1ccccc1)c1nc(N)c([N+](=O)[O-])c(Nc2ccccc2F)n1 | - | - | - | - | - | . | . | . | .
Cc1ccc(C)c(N2CCN(C(=O)Cn3c(=O)oc4cc(S(=O)(=O)N5CCCC5)ccc43)CC2)c1 | - | - | - | - | - | . | . | . | .
COc1cc(C=C(c2nc3ccccc3s2)c2nc3ccccc3s2)ccc1O | - | - | - | - | - | . | . | . | .
CCCCC(=O)NNC(=S)NCc1ccccc1 | - | - | - | - | - | . | . | . | .
Cc1cc(C)c(C)c(S(=O)(=O)NCCCN2CCCC2=O)c1C | -5.4 | - | - | - | - | - | - | - | -
c1ccn2c(Cc3nnc4ccccn34)nnc2c1 | -5.5 | - | - | - | - | - | - | - | -
CSc1ccccc1OCc1cc(C(=O)N2CCC(c3ccncc3)CC2)no1 | -6.1 | - | - | - | - | 80% | - | - | -
CC(/C=N/n1c(-c2cccnc2)n[nH]c1=S)=C\c1ccco1 | - | - | - | - | - | . | . | . | .
O=C(COc1cc(Cl)ccc1Cl)Nc1nnc(C2CC2)s1 | -4.6 | - | - | - | - | - | - | - | -
Cc1ccc2nc(-c3ccc(N4C(=N)SC5CS(=O)(=O)CC54)cc3)sc2c1 (stereo unspecified) | -7.3 | - | - | - | - | 85% | - | - | -
COCCN=C1Sc2nc3ccc(C)cc3cc2CN1Cc1ccco1 | -5.4 | - | - | - | - | - | - | - | -
SMILES | MrgX1 antagonist | RGS4 inh | RGS4 act | MrgX1 PAM | MrgX1 agonist | MrgX1 ant reconf | HEK293 Ca flux | HEK293 Ca counter | HEK293 Ca cntr2
CSc1cccc(CN2CCN(Cc3ccccc3)C(CCO)C2)c1 (stereo unspecified) | -5.16 | - | - | - | - | 82.9% | - | - | -
N#CCCn1cc(/C=N/NC(=O)c2ccncc2)c(-c2ccc(F)cc2)n1 | - | - | - | - | - | . | . | . | .
Cc1ccc(/C=N/N2CCN(Cc3ccccc3)CC2)cc1 | - | - | - | - | - | . | . | . | .
CN(C)S(=O)(=O)c1ccc(Cl)c(NC(=O)CN2CCN(Cc3ccc4c(c3)OCO4)CC2)c1 | - | - | - | - | - | . | . | . | .
O=[N+]([O-])c1ccccc1N/N=C/c1c[nH]c2ccccc12 | - | - | - | - | - | . | . | . | .
COc1ccccc1OCC(=O)NNC(=O)C(=O)N1CCCC1 | - | - | - | - | - | . | . | . | .
C=CCc1cccc(/C=N/NC(=O)CCC(=O)Nc2ccc(C)cc2)c1O | - | - | - | - | - | . | . | . | .
O=C1CC(N2CCC(O)(c3ccc(Br)cc3)CC2)C(=O)N1c1ccc(Cl)cc1 (stereo unspecified) | -6.5 | - | - | - | - | - | - | - | -
CCN(C(=O)CSc1ccc2ccccc2c1)C1CCS(=O)(=O)C1 (stereo unspecified) | -4.6 | - | - | - | - | - | - | - | -
CCCCc1cc(=O)oc2cc(C)cc(O)c12 | - | - | - | - | - | . | . | . | .
Cc1ccc(N(CCC#N)C(=O)COC(=O)C2CCN(c3ccc(C(F)(F)F)cn3)CC2)cc1 | - | - | - | - | - | . | . | . | .
CC(C)n1c(SCC(=O)Nc2nc3c(s2)CCCC3)nc2c1c(=O)n(C)c(=O)n2C | - | - | - | - | - | . | . | . | .
O=S(=O)(Nc1nc(-c2ccccc2)cs1)c1cccc(C(F)(F)F)c1 | -7.42 | - | - | - | - | - | - | - | -
COc1ccccc1NC(=O)COc1cc(C)nc(C(C)C)n1 | -5.42 | - | - | - | - | - | - | - | -
O=C1N2CN(C(c3ccccc3)c3ccccc3)CN=C2SC1(CO)CO | - | - | - | - | - | . | . | . | .
O=C(c1ccccc1)c1ccc(CN2C(=O)c3ccccc3C2=O)o1 | -5.2 | - | - | - | - | - | - | - | -
COC(=O)c1ccccc1NC(=O)C1CCCC1 | - | - | - | - | - | . | . | . | .
CCOc1ccc(N2CC(O)=C(c3ccccc3)C2=N)cc1 | - | - | - | - | - | . | . | . | .
CCCCCc1ccc(OCCC[n+]2ccccc2)c(CCCCC)c1 | - | - | - | - | - | . | . | . | .
